# Source: ChEMBL document CHEMBL1949533, “Novel molecular combination deriving from natural aminoacids and polyphenols: Design, synthesis and free-radical scavenging activities” (Eur J Med Chem, 2012)
# Legend:
# [1] = system: Radical scavenging activity; test: Antioxidant activity assessed as DPPH free radical scavenging activity by UV-Vis spectrophotometry; assay type: functional
# How it was run: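 DPPH methanolic solution (1.5 mL) mixed with 0.750 mL compound solution at 1, 0.5, 0.25, 0.125 and 0.0625 mg/mL; absorbance decrease read at 517 nm and % remaining DPPH radical calculated. IC50 (concentration halving initial DPPH) derived by regression across concentrations, expressed as nmol/mL.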
# [2] = Antioxidant activity assessed as trolox equivalents ratio of AAPH radical scavenging activity after 30 mins by ORAC-fluorescein assay; assay type: functional
# How it was run: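 Compounds dissolved in PBS immediately before use, pH 7.4; fluorescein quenching initiated by AAPH, fluorescence (excitation 485 nm) read at 37 °C every 5 min up to 30 min. Net area under fluorescein decay curve (blank minus sample) converted to Trolox equivalents via 10–50 µM Trolox calibration; three replicates.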
SMILES,IC50 [1],Ratio [2]
"O=C(O)Cc1ccc(O)c(O)c1 [3,4-DIHYDROXYPHENYLACETIC ACID]",26 µM,4.2
COC(=O)[C@H](CS)NC(=O)/C=C/c1cc(OC)c(O)c(OC)c1,76 µM,1.3
O=C(Cc1ccc(O)c(O)c1)N[C@@H](Cc1ccc(O)cc1)C(=O)NCCc1ccc(O)c(O)c1,32 µM,3.82
COC(=O)[C@@H](N)CS.Cl,123 µM,0.3
COC(=O)[C@H](CS)NC(=O)Cc1ccc(O)c(O)c1,29 µM,3
COC(=O)[C@H](CS)NC(=O)/C=C/c1ccc(O)c(O)c1,22 µM,1.4
COC(=O)[C@H](CCSC)NC(=O)/C=C/c1ccc(O)c(O)c1,25 µM,2.3
COC(=O)[C@H](CS)NC(=O)/C=C/c1cccc(O)c1,185 µM,–
COC(=O)[C@H](CS)NC(=O)c1cc(OC)c(O)c(OC)c1,143 µM,–
O=C(Cc1ccc(O)c(O)c1)N[C@@H](CS)C(=O)NCCc1ccc(O)c(O)c1,20 µM,1.77
Cc1c(C)c2c(c(C)c1O)CCC(C)(C(=O)O)O2 (racemic) [TROLOX],55 µM,–
CSCC[C@H](NC(=O)Cc1ccc(O)c(O)c1)C(=O)NCCc1ccc(O)c(O)c1,68 µM,1.24
O=C(O)/C=C/c1ccc(O)c(O)c1 [CAFFEIC ACID],41 µM,2.7
COC(=O)[C@H](CS)NC(=O)Cc1ccc(O)c(OC)c1,82 µM,2.4
COC(=O)[C@@H](N)CCSC.Cl [METHIONINE METHYL ESTER HYDROCHLORIDE],> 1250 µM,0.8
O=C(/C=C/c1ccc(O)c(O)c1)N[C@@H](Cc1ccc(O)cc1)C(=O)NCCc1ccc(O)c(O)c1,32 µM,2.79
COC(=O)[C@H](CS)NC(=O)/C=C/c1ccc(O)cc1,148 µM,–
COC(=O)[C@H](Cc1ccc(O)cc1)NC(=O)/C=C/c1ccc(O)c(O)c1,30 µM,3.4
CSCC[C@H](NC(=O)/C=C/c1ccc(O)c(O)c1)C(=O)NCCc1ccc(O)c(O)c1,23 µM,3.38
O=C(/C=C/c1ccc(O)c(O)c1)N[C@@H](CS)C(=O)NCCc1ccc(O)c(O)c1,26 µM,0.855
COC(=O)[C@H](CCSC)NC(=O)Cc1ccc(O)c(O)c1,48 µM,3.6
COC(=O)[C@H](Cc1ccc(O)cc1)NC(=O)Cc1ccc(O)c(O)c1,44 µM,4.8
COC(=O)[C@@H](N)Cc1ccc(O)cc1.Cl,> 1280 µM,3.9
COC(=O)[C@H](CS)NC(=O)/C=C/c1ccc(O)c(OC)c1,84 µM,1.4
COC(=O)[C@H](CS)NC(=O)/C=C/c1ccccc1O,150 µM,–
